Data as given in paper PMC3601557 (Chemistry & biology, 2012).
“Also recorded” adds a separate entry of the source.

What was measured:
[1] = target: T1, recombinantly produced FP2 (Plasmodium falciparum, UniProt Q8I6U4); assay: Kinetics of substrate turnover inhibition; type: biochemical, P. falciparum
T1 sequence (Q8I6U4 244-484): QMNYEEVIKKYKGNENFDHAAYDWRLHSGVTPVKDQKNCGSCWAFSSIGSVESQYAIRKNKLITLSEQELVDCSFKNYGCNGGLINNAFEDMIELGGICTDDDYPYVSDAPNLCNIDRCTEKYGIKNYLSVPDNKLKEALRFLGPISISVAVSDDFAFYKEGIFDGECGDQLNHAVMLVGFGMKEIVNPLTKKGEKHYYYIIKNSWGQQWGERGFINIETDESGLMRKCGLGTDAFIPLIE
How it was run: (§1)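 Fluorescence (ex 350 nm, em 460 nm) was followed for 2 hr at several inhibitor concentrations. Turnover relative to DMSO controls (v/v0) was fitted to an irreversible inhibition model; ki = kobs/[I].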

[2] = target: T2, FP1 (Plasmodium falciparum, UniProt P25805); assay: Falcipain inhibition in living parasites; type: cell-based, P. falciparum
T2 sequence (P25805 333-569): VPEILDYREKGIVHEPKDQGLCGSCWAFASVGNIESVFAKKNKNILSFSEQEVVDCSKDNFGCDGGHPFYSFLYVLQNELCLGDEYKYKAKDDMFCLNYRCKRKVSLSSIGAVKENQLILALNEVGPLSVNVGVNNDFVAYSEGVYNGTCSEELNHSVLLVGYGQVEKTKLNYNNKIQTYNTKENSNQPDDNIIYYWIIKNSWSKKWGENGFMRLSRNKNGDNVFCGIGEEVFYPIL

[3] = target: T3, DPAP1 (Plasmodium falciparum, UniProt Q8IIJ9); assay: Competitive ABPP with Cy5-DCG-04, DPAP1 labeling; type: cell-based, P. falciparum
T3 sequence (Q8IIJ9 370-599 limits assumed): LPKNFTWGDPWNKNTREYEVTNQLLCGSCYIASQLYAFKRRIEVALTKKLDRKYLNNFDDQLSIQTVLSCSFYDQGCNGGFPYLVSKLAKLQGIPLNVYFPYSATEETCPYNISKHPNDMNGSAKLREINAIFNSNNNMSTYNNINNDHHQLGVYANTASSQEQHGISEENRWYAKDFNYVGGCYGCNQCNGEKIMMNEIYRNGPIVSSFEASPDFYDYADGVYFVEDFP
T3 sequence (Q8IIJ9 600-700 limits assumed): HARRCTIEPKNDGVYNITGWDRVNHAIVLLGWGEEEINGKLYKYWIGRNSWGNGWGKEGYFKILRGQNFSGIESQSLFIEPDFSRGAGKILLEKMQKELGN
T3 sequence (Q8IIJ9 28-209 limits assumed): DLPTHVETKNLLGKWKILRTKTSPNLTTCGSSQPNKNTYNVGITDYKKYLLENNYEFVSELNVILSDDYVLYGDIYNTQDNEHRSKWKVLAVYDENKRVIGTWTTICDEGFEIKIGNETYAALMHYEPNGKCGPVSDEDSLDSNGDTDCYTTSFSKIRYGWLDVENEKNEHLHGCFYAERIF
How it was run: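 A P. falciparum culture at 20% parasitemia and 2% hematocrit was exposed to graded test compound for 1 hr. Aliquots were lysed with 0.15% saponin in PBS. Parasite pellets were labelled for 1 hr with 1 µM Cy5-DCG04 in acetate buffer containing 1% NP40. After SDS-PAGE, DPAP1 band fluorescence was quantified and fitted to a sigmoidal dose-response curve to give IC50.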

[4] = target: T2, FP1; assay: Competitive ABPP with Cy5-DCG-04 in parasite lysates; type: biochemical, P. falciparum; conditions: D10 lysates, 30 min preincubation, 1 µM Cy5-DCG-04 1 hr
How it was run: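 Trophozoites were harvested 36 hr post-invasion, freed from RBCs with saponin, and extracted in PBS with 1% NP40. Soluble lysate was diluted 1:10 in acetate buffer (50 mM sodium acetate, 5 mM MgCl2, 5 mM DTT) and pretreated 30 min with test compound over a concentration range. Then 1 µM Cy5-DCG04 was added for 1 hr. Reactions were boiled in loading buffer, resolved by SDS-PAGE, and scanned for in-gel fluorescence.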

[5] = system: cathepsins B, H, S, and Z; type: cell-based; conditions: mouse macrophages, 5 µM
How it was run: (§2)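 Bone marrow-derived mouse macrophages were preincubated with 0.5 or 5 µM test compound. Residual protease activity was then read in protein extracts by labelling with either a broad papain-like cysteine protease activity-based probe (cathepsins) or a proteasome-specific activity-based probe (proteasome).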

[6] = target: cathepsin L (Mus musculus, UniProt P06797); type: cell-based; conditions: mouse macrophages, 0.5 µM
How it was run: as §2

[7] = target: T4, recombinantly produced FP3 (Plasmodium falciparum, UniProt Q8IIL0); assay: Kinetics of substrate turnover inhibition; type: biochemical, P. falciparum
T4 sequence (Q8IIL0 243-492): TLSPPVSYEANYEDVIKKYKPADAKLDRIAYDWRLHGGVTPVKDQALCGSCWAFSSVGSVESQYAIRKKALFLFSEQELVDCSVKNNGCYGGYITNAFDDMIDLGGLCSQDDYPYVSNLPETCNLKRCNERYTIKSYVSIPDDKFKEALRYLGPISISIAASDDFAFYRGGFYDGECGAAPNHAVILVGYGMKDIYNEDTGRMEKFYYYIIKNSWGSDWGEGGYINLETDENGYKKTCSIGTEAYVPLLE
How it was run: as §1

[8] = system: proteins in the 28 kDa region (food vacuole falcipains); assay: Labeling of intact schizonts with rhodamine probes; type: cell-based, P. falciparum; conditions: pretreatment with 10 µM nonfluorescent compound, then 10 µM RhSym4 1 hr
How it was run: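 Purified schizonts were pretreated with 10 µM nonfluorescent competitor or DMSO. They were then incubated 1 hr with 10 µM rhodamine-tagged probe in PBS. Samples were boiled in loading buffer, proteins resolved by SDS-PAGE, and labelled bands detected by flatbed fluorescence scanning.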

[9] = system: P. falciparum ring stage parasites (food vacuole); assay: Phenotypic characterization of treated ring stage parasites; type: cell-based; conditions: 24 hr, Giemsa smears
How it was run: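 Synchronized ring-stage cultures (2% parasitemia) were treated with a range of test compound concentrations or DMSO for 24 hr. Morphology was then examined on Giemsa-stained thin blood smears, and the food vacuole defect was scored as enlargement of this acidic organelle.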

[10] = system: red blood cells (RBCs); conditions: even at the highest tested concentrations (>25 µM); ref Conroy et al., 2010; cited from earlier work
[11] = system: DPAP3; assay: Competitive ABPP with DPAP activity-based probe FY01; type: biochemical, P. falciparum; conditions: competitive ABPP with FY01, Figure S3
[12] = system: P. falciparum D10 parasites; assay: P. falciparum replication assay; type: cell-based
[13] = system: FP2, FP2′, and FP3; assay: Competitive ABPP with Cy5-DCG-04 in parasite lysates; type: biochemical, P. falciparum; conditions: D10 lysates, 30 min preincubation, 1 µM Cy5-DCG-04 1 hr
[14] = system: proteasome; type: cell-based; conditions: mouse macrophages preincubated with 0.5 µM and 5 µM
How it was run: as §2

cathepsin L, sequence (P06797 114-334): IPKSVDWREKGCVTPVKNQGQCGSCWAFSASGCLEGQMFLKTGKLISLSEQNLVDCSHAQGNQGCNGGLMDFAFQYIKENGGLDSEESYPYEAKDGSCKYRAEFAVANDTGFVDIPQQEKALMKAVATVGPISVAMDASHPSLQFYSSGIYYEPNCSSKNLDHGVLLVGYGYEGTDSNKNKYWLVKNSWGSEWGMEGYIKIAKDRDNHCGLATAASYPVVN

Question: Which mode of inhibition [1] does the source give for `CC[C@H](C)[C@@H](C(=O)O[C@@H](CC(C)C)C(=O)N[C@@H](CC(C)C)C(=O)N[C@@H](C)/C=C/C(=O)N1C(=O)C=C(OC)[C@@H]1C)N(C)C` [Sym4, symplostatin 4] here?
Answer: The mode of inhibition was “irreversible inhibitor”.

Question: And the IC50 [2]?
Answer: Its IC50 is 140 ± 23 nM.

Question: What about the “inhibition of DPAP1” value ([3]; competitive ABPP with Cy5-DCG04, Figure 4) of the same molecule?
Answer: The value was “neither DPAP1 (Figure 4) nor DPAP3 (Figure S3) is inhibited”.

Question: What about the “inhibition of DPAP1” value ([3]; living parasites, 1 hr, at 1 µM) of the same molecule?
Answer: The value was “did not inhibit”.

Question: What about the “concentration inhibiting Cy5-DCG-04 labeling of FP1” value [4] of the same molecule?
Answer: The value was over 1.6 µM.

Question: What about the “inhibition of cathepsins B, H, S, and Z” value [5] of the same molecule?
Answer: The value was “also inhibited; also recorded: required ten times higher concentrations (i.e., 5 µM) to reach the same inhibition level”.

Question: And the “inhibition of cathepsin L” value [6]?
Answer: Its value is “inhibit; also recorded: inhibits a large portion”.

Question: And the mode of inhibition [7]?
Answer: The mode of inhibition was “irreversible inhibitor”.

Question: What about the “competition of RhSym4 labeling” value [8] of the same molecule?
Answer: Its value is “sensitive to preincubation”.

Question: And the “concentration causing swollen food vacuole phenotype” value [9]?
Answer: The value was 0.1 µM.

Question: What about the “lysis of red blood cells” value [10] of the same molecule?
Answer: The value was “no lysis”.

Question: What about the “inhibition of DPAP3” value [11] of the same molecule?
Answer: Its value is “neither DPAP1 (Figure 4) nor DPAP3 (Figure S3) is inhibited”.

Question: And the “fold higher concentration for parasite killing than for food vacuole defect” value ([12]; EC50 0.7 µM versus 0.1 µM)?
Answer: Its value is 7 fold.

Question: What about the “fold more potent than Sym4^mmp → Ala (EC50)” value ([12]; replication assay, 75 hr) of the same molecule?
Answer: Its value is 40 fold.

Question: What about the “concentration inhibiting Cy5-DCG-04 labeling of FP2, FP2′, and FP3” value [13] of the same molecule?
Answer: Its value is 1.5 nM.

Question: And the “inhibition of the proteasome” value [14]?
Answer: The value was “did not inhibit; also recorded: does not inhibit”.
